Source: ChEMBL document CHEMBL4311931, “Controlling cellular distribution of drugs with permeability modifying moieties” (Medchemcomm, 2019)

Experiments:
[1] = Permeability of compound in 5% DMSO after 7 hrs by PAMPA; format: ADME; conditions: read-out: permeability
PC-3 = assay: Antiproliferative activity against human PC3 cells assessed as reduction in cell viability by Celltiter-Glo assay; format: functional, cell-based
Procedure, shortened: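 PC3 cells from ATCC, authenticated by STR analysis. Viability was read by CellTiter-Glo, and cell EC50 is the geometric mean of at least two duplicate runs.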

[2] = biological target: T1, Nicotinamide phosphoribosyltransferase (Homo sapiens, UniProt P43490); assay: Displacement of fluorescent labelled OG488 from human full length FLAG-tagged NAMPT (1 to 491 residues) expressed in HEK293-6E cells in absence of PRPP by TR-FRET assay; format: cell-based
[3] = biological target: T1, Nicotinamide phosphoribosyltransferase; assay: Displacement of fluorescent labelled OG488 from human full length FLAG-tagged NAMPT (1 to 491 residues) expressed in HEK293-6E cells in presence of PRPP by TR-FRET assay; format: cell-based
[4] = biological target: Bromodomain-containing protein 3 (Homo sapiens, UniProt Q15059); assay: Inhibition of BRD3 (unknown origin) by TR-FRET assay
[5] = biological target: T2, Bromodomain-containing protein 4 (Homo sapiens, UniProt O60885); assay: Inhibition of BRD4 in human […] cells transfected with HPV-E2 assessed as transrepression of HPV-long control region by luciferase reporter assay; format: cell-based
[6] = biological target: T2, Bromodomain-containing protein 4; assay: Inhibition of BRD4 (unknown origin) by TR-FRET assay
[7] = biological target: T2, Bromodomain-containing protein 4; assay: Inhibition of BRD4 in human MX1 cells assessed as decrease in cell proliferation after 3 days by Celltiter-Glo assay relative to parent compound; format: cell-based
Procedure, shortened: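 MX-1 breast cancer cells were treated for a 3-day proliferation assay and read out by CellTiter-Glo. Each EC50 is the geometric mean of at least two duplicate runs. The fold change is the ratio of the result to that of (+)-JQ1.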

[8] = Ratio of drug concentration in unbound HEK293 cell to media; format: ADME; conditions: human
Procedure, shortened: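 In HEK293 cells, Kpuu combines compound binding (fu,HEK) with intracellular accumulation (Kp, cell-to-media concentration ratio). Values are the geometric mean of at least two duplicate runs.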

[9] = biological target: T2, Bromodomain-containing protein 4; assay: Inhibition of BRD4 in luciferase expressing human […] cells transfected with HPV-E2 assessed as transrepression of HPV-long control region by luciferase reporter assay relative to parent compound
Procedure, shortened: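 In-cell target engagement was read in an engineered H1299-derived luciferase reporter system. Each EC50 is the geometric mean of at least two duplicate runs. The fold change is the ratio to (+)-JQ1.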

[10] = biological target: Bromodomain-containing protein 2 (Homo sapiens, UniProt P25440); assay: Inhibition of BRD2 (unknown origin) by TR-FRET assay
Histamine H3 receptor [11] = biological target: T3, Histamine H3 receptor (Homo sapiens, UniProt Q9Y5N1); assay: Antagonist activity at human H3 receptor expressed in CHOK1 cells incubated for 10 mins by HTRF assay; format: cell-based
Histamine H3 receptor [12] = biological target: T3, Histamine H3 receptor; assay: Displacement of [3H]Nalpha-methylhistamine from recombinant human histamine H3 receptor after 60 mins by scintillation counting method
Histamine H3 receptor [13] = biological target: T3, Histamine H3 receptor; assay: Agonist activity at human H3 receptor expressed in CHOK1 cells incubated for 10 mins by HTRF assay; format: cell-based

Sequence of Bromodomain-containing protein 2 (P25440 whole entry): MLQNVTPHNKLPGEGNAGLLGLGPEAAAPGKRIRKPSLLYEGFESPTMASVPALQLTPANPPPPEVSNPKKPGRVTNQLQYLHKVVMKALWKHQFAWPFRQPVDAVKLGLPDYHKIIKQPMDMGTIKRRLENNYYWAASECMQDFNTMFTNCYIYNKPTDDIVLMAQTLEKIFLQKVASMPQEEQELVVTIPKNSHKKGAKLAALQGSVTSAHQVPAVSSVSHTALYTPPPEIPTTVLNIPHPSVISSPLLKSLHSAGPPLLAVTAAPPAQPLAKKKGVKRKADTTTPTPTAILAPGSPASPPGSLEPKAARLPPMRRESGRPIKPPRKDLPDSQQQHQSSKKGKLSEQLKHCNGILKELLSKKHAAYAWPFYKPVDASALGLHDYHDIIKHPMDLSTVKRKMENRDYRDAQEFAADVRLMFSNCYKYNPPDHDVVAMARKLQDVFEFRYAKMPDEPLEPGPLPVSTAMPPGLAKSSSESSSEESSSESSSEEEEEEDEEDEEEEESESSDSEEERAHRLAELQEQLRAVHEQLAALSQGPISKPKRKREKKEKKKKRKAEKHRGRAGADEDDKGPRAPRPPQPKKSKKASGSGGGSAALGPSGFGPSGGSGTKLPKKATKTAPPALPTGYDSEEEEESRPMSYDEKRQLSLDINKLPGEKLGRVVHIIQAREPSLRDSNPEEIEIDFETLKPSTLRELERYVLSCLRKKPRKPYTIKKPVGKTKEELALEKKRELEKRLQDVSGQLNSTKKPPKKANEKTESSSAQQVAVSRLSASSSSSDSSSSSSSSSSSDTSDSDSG
T3 sequence (Q9Y5N1 whole entry): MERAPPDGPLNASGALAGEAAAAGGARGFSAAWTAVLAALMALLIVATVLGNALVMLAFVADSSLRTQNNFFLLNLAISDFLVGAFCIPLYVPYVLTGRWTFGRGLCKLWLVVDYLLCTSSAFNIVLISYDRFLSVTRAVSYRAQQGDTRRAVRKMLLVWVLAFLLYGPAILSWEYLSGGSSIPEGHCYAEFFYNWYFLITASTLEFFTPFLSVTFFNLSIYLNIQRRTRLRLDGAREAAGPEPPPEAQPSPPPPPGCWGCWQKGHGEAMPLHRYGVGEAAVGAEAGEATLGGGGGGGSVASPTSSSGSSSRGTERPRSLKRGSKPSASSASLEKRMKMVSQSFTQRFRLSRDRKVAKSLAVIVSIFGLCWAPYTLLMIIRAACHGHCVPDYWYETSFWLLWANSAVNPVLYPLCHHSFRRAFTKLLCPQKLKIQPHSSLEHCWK
Sequence of Bromodomain-containing protein 3 (Q15059 whole entry): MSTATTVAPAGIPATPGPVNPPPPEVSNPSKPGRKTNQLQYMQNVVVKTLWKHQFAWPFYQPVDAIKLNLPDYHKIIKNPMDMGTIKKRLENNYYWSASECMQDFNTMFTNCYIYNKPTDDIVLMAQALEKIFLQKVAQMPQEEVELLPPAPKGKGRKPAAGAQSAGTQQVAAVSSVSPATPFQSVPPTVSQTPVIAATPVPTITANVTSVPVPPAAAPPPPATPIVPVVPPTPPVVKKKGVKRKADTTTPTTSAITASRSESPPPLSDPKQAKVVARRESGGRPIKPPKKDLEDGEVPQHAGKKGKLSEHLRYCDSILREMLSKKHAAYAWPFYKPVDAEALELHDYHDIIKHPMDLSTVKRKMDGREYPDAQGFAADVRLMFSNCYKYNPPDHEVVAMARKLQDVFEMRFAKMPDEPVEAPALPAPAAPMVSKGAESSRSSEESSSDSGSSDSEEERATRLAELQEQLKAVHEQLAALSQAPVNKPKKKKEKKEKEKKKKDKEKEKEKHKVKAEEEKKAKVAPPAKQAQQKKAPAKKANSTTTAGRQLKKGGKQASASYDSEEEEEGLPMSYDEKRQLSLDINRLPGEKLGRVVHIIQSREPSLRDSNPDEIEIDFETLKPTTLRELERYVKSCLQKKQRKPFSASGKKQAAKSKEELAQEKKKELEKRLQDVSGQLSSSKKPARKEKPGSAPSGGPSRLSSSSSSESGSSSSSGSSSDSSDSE
T1 sequence (P43490 whole entry, the tested form may be a part): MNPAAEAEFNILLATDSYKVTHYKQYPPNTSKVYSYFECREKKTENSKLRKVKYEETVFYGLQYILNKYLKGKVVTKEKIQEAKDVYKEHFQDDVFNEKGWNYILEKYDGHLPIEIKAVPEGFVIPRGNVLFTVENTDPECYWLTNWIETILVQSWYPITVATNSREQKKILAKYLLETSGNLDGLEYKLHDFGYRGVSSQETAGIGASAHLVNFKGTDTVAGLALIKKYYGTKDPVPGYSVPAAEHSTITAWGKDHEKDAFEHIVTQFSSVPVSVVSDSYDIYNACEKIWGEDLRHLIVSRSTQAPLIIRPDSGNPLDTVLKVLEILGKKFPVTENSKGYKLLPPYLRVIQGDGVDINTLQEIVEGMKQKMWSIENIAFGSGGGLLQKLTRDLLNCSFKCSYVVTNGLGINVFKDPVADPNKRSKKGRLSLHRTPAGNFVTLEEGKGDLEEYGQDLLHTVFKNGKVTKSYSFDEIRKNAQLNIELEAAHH

SMILES	Papp at 7 h [1] [×10⁻⁶ cm/s]	IC50 (PC-3) [nM]	Ki [2] [nM]	Ki [3] [nM]	IC50 (Histamine H3 receptor [11]) [nM]	Ki (Histamine H3 receptor [12]) [nM]	EC50 (Histamine H3 receptor [13]) [nM]	IC50 [4] [nM]	EC50 [5] [nM]	IC50 [6] [nM]	fold change (FC) [7]	Ratio [8]	fold change (FC) [9]	IC50 [10] [nM]
CC(C)(C)OC(=O)NCCOCCOCC(=O)NCc1cccc(C(=O)N2CCC(CCCCNC(=O)/C=C/c3cccnc3)CC2)c1	1.2	30.7	14	0.2										
Cc1sc2c(c1C)C(c1ccc(Cl)cc1)=N[C@@H](CC(=O)NCCOCCOCCNC(=O)C1C(C(=O)O)C(C(=O)O)C1C(=O)O)c1nnc(C)n1-2 (some centres undefined)								456	> 10000	> 10000	> 50	0.0359	> 50	997
Cc1nn(CCOCCOCCNC(=O)CCCCCC2(C)C(/C=C/C=C/C=C3/N(CCCS(=O)(=O)O)c4ccc(S(=O)(=O)O)cc4C3(C)C)=[N+](CCCS(=O)(=O)[O-])c3ccc(S(=O)(=O)O)cc32)cc1-c1ccc2cc(CCN3CCC[C@H]3C)ccc2n1 (some centres undefined)	0.284				13	1.9	88							
NCCOCCOCC(=O)NCc1cccc(C(=O)N2CCC(CCCCNC(=O)/C=C/c3cccnc3)CC2)c1	0.016	296	60	1.9										
Cc1sc2c(c1C)C(c1ccc(Cl)cc1)=N[C@@H](CC(=O)NCCOCCOCCNC(=O)OC(C)(C)C)c1nnc(C)n1-2	6.22							42	718	526	3.65	0.168	11.2	35
Cc1sc2c(c1C)C(c1ccc(Cl)cc1)=N[C@@H](CC(=O)NCCOCCOCCNC(=O)CS(=O)(=O)O)c1nnc(C)n1-2								78	> 10000	> 10000	> 50	0.0219	> 50	78
Cc1sc2c(c1C)C(c1ccc(Cl)cc1)=N[C@@H](CC(=O)NCCOCCOCCNC(=O)CCCCCC1(C)C(/C=C/C=C/C=C3/N(CCCS(=O)(=O)O)c4ccc(S(=O)(=O)O)cc4C3(C)C)=[N+](CCCS(=O)(=O)[O-])c3ccc(S(=O)(=O)O)cc31)c1nnc(C)n1-2 (some centres undefined)								> 20500	> 10000	9110	> 50	0.0064	> 50	> 45000
Cc1sc2c(c1C)C(c1ccc(Cl)cc1)=N[C@@H](CC(=O)NCCOCCOCCN)c1nnc(C)n1-2	0.0146							7	8490	2480	17.2	0.0695	> 50	16

Further lines, with some results ahead:

Papp at 7 h [1] [×10⁻⁶ cm/s]	IC50 (PC-3) [nM]	Ki [2] [nM]	Ki [3] [nM]	IC50 (Histamine H3 receptor [11]) [nM]	Ki (Histamine H3 receptor [12]) [nM]	EC50 (Histamine H3 receptor [13]) [nM]	SMILES	IC50 [4] [nM]	EC50 [5] [nM]	IC50 [6] [nM]	fold change (FC) [7]	Ratio [8]	fold change (FC) [9]	IC50 [10] [nM]
				45	5.6	> 3000	Cc1nn(CCOCCOCCNC(=O)CS(=O)(=O)O)cc1-c1ccc2cc(CCN3CCC[C@H]3C)ccc2n1							
0.0246				1	0.7	> 3000	Cc1nn(CCOCCOCCN)cc1-c1ccc2cc(CCN3CCC[C@H]3C)ccc2n1							
0.0131				150	25.4	> 3000	Cc1nn(CCOCCOCCNC(=O)C2C(C(=O)O)C(C(=O)O)C2C(=O)O)cc1-c1ccc2cc(CCN3CCC[C@H]3C)ccc2n1 (some centres undefined)							
0.873				41	1.5	> 3000	Cc1nn(CCOCCOCCNC(=O)OC(C)(C)C)cc1-c1ccc2cc(CCN3CCC[C@H]3C)ccc2n1							
